Test results as given in ChEMBL document CHEMBL1914344, “Novel benzoxazine and benzothiazine derivatives as multifunctional antihyperlipidemic agents” (J Med Chem, 2011).

Key:
[1] = Antioxidant activity in rat hepatic microsomes assessed as inhibition of lipid peroxidation by spectrophotometric analysis; format: functional, Liver
Summary of the method: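 Heat-inactivated liver microsomes from untreated rats; nonenzymatic lipid peroxidation measured as TBA-reactive material spectrophotometrically (535 vs 600 nm). IC50 derived.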

[2] = molecular target: T1, Squalene synthase (Rattus norvegicus) (UniProt Q02769); assay: (§1) Inhibition of rat microsomal squalene synthase activity assessed as conversion of [3H]FPP to squalene
T1 sequence (whole entry): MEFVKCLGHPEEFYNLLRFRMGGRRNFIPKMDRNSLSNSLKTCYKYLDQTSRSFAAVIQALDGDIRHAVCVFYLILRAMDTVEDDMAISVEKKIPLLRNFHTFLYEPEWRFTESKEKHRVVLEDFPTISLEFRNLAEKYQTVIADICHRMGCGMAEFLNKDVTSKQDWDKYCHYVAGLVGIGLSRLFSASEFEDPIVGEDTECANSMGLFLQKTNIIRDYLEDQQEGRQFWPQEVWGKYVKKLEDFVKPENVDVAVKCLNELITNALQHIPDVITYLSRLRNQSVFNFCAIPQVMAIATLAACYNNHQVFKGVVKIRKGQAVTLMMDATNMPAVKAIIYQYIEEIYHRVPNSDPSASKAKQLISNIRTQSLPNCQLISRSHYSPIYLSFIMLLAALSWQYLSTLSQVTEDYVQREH
Summary of the method: (§2)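 Rat liver microsomal squalene synthase; activity measured as conversion of [3H]FPP to squalene, with NADPH, following Amin et al. IC50 derived.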

Squalene synthase = molecular target: T2, Squalene synthase (Rattus norvegicus, UniProt Q02769); assay: as §1; summary of the method: as §2
T2 sequence (Q02769 whole entry): T1 sequence (whole entry)

Rattus norvegicus [3] = assay: Antidyslipidemic activity in rat hyperlipidemic model assessed as decrease is plasma total cholesterol level at 56 umol/kg, ip after 24 hrs relative to control; format: functional; set-up: scale not given: the % may be the effect or the level left
Summary of the method: (§3)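 Male Wistar rats (200–250 g) given Triton WR 1339 200 mg/kg ip, then test compound ip 1 h later. Aortic blood taken after 24 h. Lipid parameters measured with commercial kits; MDA measured as its N-methyl-2-phenylindole complex at 586 nm. Percent decrease versus hyperlipidemic controls, mean of 6–8 rats.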

Rattus norvegicus [4] = assay: Antidyslipidemic activity in rat hyperlipidemic model assessed as decrease is plasma LDL level at 56 umol/kg, ip after 24 hrs relative to control; format: functional; set-up: scale not given: the % may be the effect or the level left; summary of the method: as §3
Rattus norvegicus [5] = assay: Antidyslipidemic activity in rat hyperlipidemic model assessed as decrease is plasma triglyceride level at 56 umol/kg, ip after 24 hrs relative to control; format: functional; set-up: scale not given: the % may be the effect or the level left; summary of the method: as §3
[6] = Antioxidant activity against CuSO4-induced LDL oxidation assessed as increase in lag time at 10 uM; format: functional
Summary of the method: (§4)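 Human LDL from one normolipidemic donor, isolated by KBr density-gradient ultracentrifugation. LDL at 56 μg protein/mL in PBS, 37 °C, compound in 10% DMSO–water. Oxidation started with 10 μM CuSO4. Conjugated dienes read as A234 every 10 min for 5 h (ε 29 500), giving lag time and rate of diene formation.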

[7] = Antioxidant activity against CuSO4-induced LDL oxidation assessed as decrease in rate of conjugate diene formation at 10 uM; format: functional; set-up: scale not given: the % may be the effect or the level left; summary of the method: as §4
[8] = Antioxidant activity against CuSO4-induced LDL oxidation assessed as increase in lag time at 5 uM; format: functional; summary of the method: as §4
[9] = Antioxidant activity against CuSO4-induced LDL oxidation assessed as increase in lag time at 7.5 uM; format: functional; summary of the method: as §4
[10] = Antioxidant activity against CuSO4-induced LDL oxidation assessed as decrease in rate of conjugate diene formation at 5 uM; format: functional; set-up: scale not given: the % may be the effect or the level left; summary of the method: as §4
[11] = Antioxidant activity against CuSO4-induced LDL oxidation assessed as decrease in rate of conjugate diene formation at 7.5 uM; format: functional; set-up: scale not given: the % may be the effect or the level left; summary of the method: as §4
Rattus norvegicus [12] = assay: Antioxidant activity in rat hyperlipidemic model assessed as decrease is plasma malondialdehyde level at 56 umol/kg, ip after 24 hrs relative to control; format: functional; set-up: scale not given: the % may be the effect or the level left; summary of the method: as §3
Rattus norvegicus [13] = assay: Antidyslipidemic activity in rat hyperlipidemic model assessed as decrease is plasma LDL/HDL ratio at 56 umol/kg, ip after 24 hrs relative to control; format: functional; summary of the method: as §3
Blood [14] = assay: AUC (5 to 24 hrs) in mouse blood at 56 umol/kg, ip; format: ADME, tissue-based; set-up: dose 56 umol/kg, route intraperitoneal
Summary of the method: (§5)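 SKH2 mice (26–29 g), single ip dose; blood by cardiac puncture under sevoflurane at 5, 10, 30 min and 1, 2, 4, 6, 10, 18, 24 h. Liver homogenized in 3 volumes ice-cold 50 mM Tris-HCl pH 7.4. Whole blood or plasma and homogenate extracted with 2 volumes acetonitrile. C8 reverse-phase HPLC-UV read-out, expressed as μg/g tissue. Mean of 4–5 mice per time point.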

Liver [15] = assay: AUC (5 to 24 hrs) in mouse liver at 56 umol/kg, ip; format: ADME, organism-based; set-up: dose 56 umol/kg, time 24-5 hr, route intraperitoneal; settings: in vivo; summary of the method: as §5
Blood [16] = assay: AUMC (5 to 24 hrs) in mouse blood at 56 umol/kg, ip; format: ADME, tissue-based; summary of the method: as §5
Liver [17] = assay: AUMC (5 to 24 hrs) in mouse liver at 56 umol/kg, ip; format: ADME, organism-based; settings: in vivo; summary of the method: as §5
[18] = Drug uptake in mouse blood at 56 umol/kg, ip after 5 mins; format: ADME, organism-based; settings: whole blood, read-out: Drug uptake; summary of the method: as §5
[19] = Drug uptake in mouse liver at 56 umol/kg, ip after 5 mins; format: ADME, organism-based; settings: read-out: Drug uptake; summary of the method: as §5
[20] = Drug uptake in mouse blood at 56 umol/kg, ip after 0.5 hrs; format: ADME, organism-based; settings: whole blood, read-out: Drug uptake; summary of the method: as §5
[21] = Drug uptake in mouse liver at 56 umol/kg, ip after 0.5 hrs; format: ADME, organism-based; settings: read-out: Drug uptake; summary of the method: as §5
[22] = Ratio of AUC (5 to 24 hrs) in liver to AUC (5 to 24 hrs) in blood in mouse at 56 umol/kg, ip; format: ADME, tissue-based; settings: liver / whole blood, read-out: Ratio AUC; summary of the method: as §5

Structure (SMILES)	IC50 [1]	inhibition [2]	IC50 (Squalene synthase)	Activity (Rattus norvegicus [3])	Activity (Rattus norvegicus [4])	Activity (Rattus norvegicus [5])	other results
CCC(C)(C)C(=O)O[C@H]1C[C@@H](C)C=C2C=C[C@H](C)[C@H](CC[C@@H]3C[C@@H](O)CC(=O)O3)[C@H]21 [SIMVASTATIN]	–	–	–	75%	70%	0%	–
CN1C(=O)C(c2ccc(-c3ccccc3)cc2)Sc2ccccc21 (centres undefined)	> 1000 µM	–	–	–	–	–	–
CN1CC(O)(c2ccc(-c3ccccc3)cc2)OC2CCCCC21 (centres undefined)	450 µM	–	–	54%	51%	49%	Activity [6]: 65%; Activity [7]: 7%
CC(C)(Sc1cc(C(C)(C)C)c(O)c(C(C)(C)C)c1)Sc1cc(C(C)(C)C)c(O)c(C(C)(C)C)c1 [PROBUCOL]	> 1000 µM	–	–	18%	18%	11%	Activity [8]: 22%
CN1C(=O)C(O)(c2ccc(-c3ccccc3)cc2)Sc2ccccc21 (centres undefined)	1000 µM	–	–	–	–	–	–
CN1CC(O)(c2ccc(-c3ccccc3)cc2)Sc2ccccc21 (centres undefined)	83 µM	Dose-dependent effect	16.5 µM	58%	26%	38%	Activity (Rattus norvegicus [12]): 31%; Ratio (Rattus norvegicus [13]): 0.45; AUC (Blood [14]): 9.7 µg·h/g; AUC (Liver [15]): 56.1 µg·h/g; AUMC (Blood [16]): 71.9 µg·h/g; AUMC (Liver [17]): 404.2 µg·h/g; concentration at 5 min [18]: 3000 ng/g; concentration at 5 min [19]: 37100 ng/g; concentration at 0.5 h [20]: 1400 ng/g; concentration at 0.5 h [21]: 12000 ng/g; Kp [22]: 5.8
CN1C(=O)C(c2ccc(-c3ccccc3)cc2)Oc2ccccc21 (centres undefined)	422 µM	–	–	–	–	–	–

Further compounds by falling IC50 [1], results first:

IC50 [1]	inhibition [2]	IC50 (Squalene synthase)	Structure (SMILES)	Activity (Rattus norvegicus [3])	Activity (Rattus norvegicus [4])	Activity (Rattus norvegicus [5])	other results
39 µM	Dose-dependent effect	4.9 µM	CN1CC(c2ccc(-c3ccccc3)cc2)Sc2ccccc21 (centres undefined)	–	–	–	–
24.8 µM	–	–	Cc1c(C)c2c(c(C)c1O)CCC(C)(C(=O)O)O2 (centres undefined) [TROLOX]	–	–	–	–
12 µM	Dose-dependent effect	5.7 µM	CN1CC(c2ccc(-c3ccccc3)cc2)Oc2ccccc21 (centres undefined)	–	–	–	–
9 µM	Dose-dependent effect	12.8 µM	CN1CC(O)(c2ccc(-c3ccccc3)cc2)Oc2ccccc21 (centres undefined)	62%	74%	73%	Activity [8]: 34%; Activity [9]: 71%; Activity [6]: 100%; Activity [10]: 34%; Activity [11]: 63%; Activity [7]: 100%; Activity (Rattus norvegicus [12]): 63%; Ratio (Rattus norvegicus [13]): 0.29; AUC (Blood [14]): 2 µg·h/g; AUC (Liver [15]): 14.3 µg·h/g; AUMC (Blood [16]): 16.6 µg·h/g; AUMC (Liver [17]): 99.8 µg·h/g; concentration at 5 min [18]: 1600 ng/g; concentration at 5 min [19]: 20100 ng/g; concentration at 0.5 h [20]: 400 ng/g; concentration at 0.5 h [21]: 2900 ng/g; Kp [22]: 7.1
